Source: paper PMC5114172 (Journal of applied toxicology : JAT, 2016)

Assays:
NK cells = assay: Cell viability, trypan blue exclusion; format: cell-based, human; conditions: for Percent Viable Cells: 6 day
PBMCs = assay: Cell viability, trypan blue exclusion; format: cell-based, human; conditions: for Percent Viable Cells / decrease in viability: PBMCs
[1] = test system: highly purified human NKs; assay: IL-1β secretion assay; format: cell-based; conditions: for Interleukin 1 beta secreted: NK
Outline: (§1)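 NK cells, MD-PBMCs, PBMCs or granulocytes (1.5 million/mL) or PBMC+granulocytes (0.75 million/mL each), per donor, exposed 24 h, 48 h or 6 days to 0.05–5 μM test compound diluted from DMSO stock, with DMSO controls. Supernatants kept at −70 °C. IL-1β by sandwich ELISA: HRP detection antibody, acid-stopped substrate, A450 against standards. Detection limit 3 pg/mL; triplicates; ANOVA then t test versus control, p<0.05.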

Granulocytes = assay: IL-1β secretion assay; format: cell-based, human
Outline: as §1

For `CCC[CH2][Sn][CH2]CCC` [DBT, Dibutyltin], the “Percent Viable Cells” value (NK cells; 0.5 μM DBT) was 68±9%, the “Percent Viable Cells” value (NK cells; 1 μM DBT) was 69±3% and the “Percent Viable Cells” value (NK cells; 2.5 μM DBT) was 58±7%. For the same compound, the “Percent Viable Cells” value (NK cells; 5 μM DBT) was 49±19%, the “change in viability compared to the control” value (NK cells; 6 days, 0.05–1 μM DBT) was “no change” and the “average decrease in viability” value (PBMCs; PBMC, 24 h, 5 μM DBT) was 31%. For the same compound, the “Percent Viable Cells” value (PBMCs; 24 h, 0.05 μM DBT) was 96±4%, the “Percent Viable Cells” value (PBMCs; 24 h, 0.1 μM DBT) was 97±3% and the “Percent Viable Cells” value (PBMCs; 24 h, 0.25 μM DBT) was 96±3%. The “Percent Viable Cells” value (PBMCs; 24 h, 0.5 μM DBT) was 95±3%, the “Percent Viable Cells” value (PBMCs; 24 h, 1 μM DBT) was 86±7% and the “Percent Viable Cells” value (PBMCs; 24 h, 2.5 μM DBT) was 69±10 %. For the same compound, the “Percent Viable Cells” value (PBMCs; 24 h, 5 μM DBT) was 65±8 %, the decrease in viability (PBMCs; 24 h, 2.5 and 5 μM DBT) was 25% and the “Percent Viable Cells” value (PBMCs; 48 h, 0.05 μM DBT) was 93±3%. The “Percent Viable Cells” value (PBMCs; 48 h, 0.1 μM DBT) was 94±4%, the “Percent Viable Cells” value (PBMCs; 48 h, 0.25 μM DBT) was 94±4% and the “Percent Viable Cells” value (PBMCs; 48 h, 0.5 μM DBT) was 91±8%. For the same compound, the “Percent Viable Cells” value (PBMCs; 48 h, 1 μM DBT) was 74±16%, the “Percent Viable Cells” value (PBMCs; 48 h, 2.5 μM DBT) was 56±13 % and the decrease in viability (PBMCs; 48 h, 2.5 μM DBT) was 38%. The “Percent Viable Cells” value (PBMCs; 48 h, 5 μM DBT) was 56±8 %, the decrease in viability (PBMCs; 48 h, 5 μM DBT) was 35% and the “Percent Viable Cells” value (PBMCs; 6 day, 0.05 μM DBT) was 68±45%. For the same compound, the “Percent Viable Cells” value (PBMCs; 6 day, 0.1 μM DBT) was 87±11%, the “Percent Viable Cells” value (PBMCs; 6 day, 0.25 μM DBT) was 69±33% and the “Percent Viable Cells” value (PBMCs; 6 day, 0.5 μM DBT) was 68±13%. For the same compound, the “Percent Viable Cells” value (PBMCs; 6 day, 1 μM DBT) was 43±12%, the “Percent Viable Cells” value (PBMCs; 6 day, 2.5 μM DBT) was 36±25% and the “Percent Viable Cells” value (PBMCs; 6 day, 5 μM DBT) was 42±15%. The “average of the maximum fold increase in IL-β secretion” value ([1]; NK cells, 24 h, across donors) was 3.5 fold, the “fold increase in IL-1β secretion” value ([1]; NK cells, donor KB169, 0.05 μM (50 nM) DBT) was 7.9 fold and the “fold increase in IL-1β secretion” value ([1]; NK cells, donor KB169, 0.1 μM (100 nM) DBT) was 6.0 fold. The “Interleukin 1 beta secreted” value ([1]; donor KB130, 24 h, 0.05 μM DBT) was 386 ± 41 pg/mL, the “Interleukin 1 beta secreted” value ([1]; donor KB130, 24 h, 0.1 μM DBT) was 116 ± 27 pg/mL and the “Interleukin 1 beta secreted” value ([1]; donor KB130, 24 h, 0.25 μM DBT) was 17 ± 20 pg/mL. For the same compound, the “Interleukin 1 beta secreted” value ([1]; donor KB130, 48 h, 0.05 μM DBT) was 1372 ± 481 pg/mL, the “Interleukin 1 beta secreted” value ([1]; donor KB130, 48 h, 0.1 μM DBT) was 298 ± 65 pg/mL and the “Interleukin 1 beta secreted” value ([1]; donor KB130, 48 h, 0.25 μM DBT) was 139 ± 46 pg/mL. The “Interleukin 1 beta secreted” value ([1]; donor KB130, 6 day, 0.05 μM DBT) was 782 ± 35 pg/mL, the “Interleukin 1 beta secreted” value ([1]; donor KB130, 6 day, 0.1 μM DBT) was 550 ± 21 pg/mL and the “Interleukin 1 beta secreted” value ([1]; donor KB130, 6 day, 0.25 μM DBT) was 142 ± 27 pg/mL. The “Interleukin 1 beta secreted” value ([1]; donor KB130, 6 day, 0.5 μM DBT) was 46 ± 53 pg/mL, the “Interleukin 1 beta secreted” value ([1]; donor KB155, 24 h, 0.05 μM DBT) was 2965 ± 1004 pg/mL and the “Interleukin 1 beta secreted” value ([1]; donor KB155, 24 h, 0.1 μM DBT) was 2771 ± 70 pg/mL. The “Interleukin 1 beta secreted” value ([1]; donor KB155, 24 h, 0.25 μM DBT) was 779 ± 25 pg/mL, the “Interleukin 1 beta secreted” value ([1]; donor KB155, 24 h, 0.5 μM DBT) was 28 ± 23 pg/mL and the “Interleukin 1 beta secreted” value ([1]; donor KB155, 48 h, 0.05 μM DBT) was 5235 ± 531 pg/mL. For the same compound, the “Interleukin 1 beta secreted” value ([1]; donor KB155, 48 h, 0.1 μM DBT) was 4588 ± 130 pg/mL, the “Interleukin 1 beta secreted” value ([1]; donor KB155, 48 h, 0.25 μM DBT) was 1598 ± 450 pg/mL and the “Interleukin 1 beta secreted” value ([1]; donor KB155, 48 h, 0.5 μM DBT) was 130 ± 39 pg/mL. For the same compound, the “Interleukin 1 beta secreted” value ([1]; donor KB155, 6 day, 0.05 μM DBT) was 1625 ± 164 pg/mL, the “Interleukin 1 beta secreted” value ([1]; donor KB155, 6 day, 0.1 μM DBT) was 1572 ± 245 pg/mL and the “Interleukin 1 beta secreted” value ([1]; donor KB155, 6 day, 0.25 μM DBT) was 960 ± 152 pg/mL. The “Interleukin 1 beta secreted” value ([1]; donor KB155, 6 day, 0.5 μM DBT) was 138 ± 43 pg/mL, the “Interleukin 1 beta secreted” value ([1]; donor KB169, 24 h, 0.05 μM DBT) was 1551 ± 25 pg/mL and the “Interleukin 1 beta secreted” value ([1]; donor KB169, 24 h, 0.1 μM DBT) was 1173 ± 69 pg/mL. For the same compound, the “Interleukin 1 beta secreted” value ([1]; donor KB169, 24 h, 0.25 μM DBT) was 796 ± 137 pg/mL, the “Interleukin 1 beta secreted” value ([1]; donor KB169, 24 h, 0.5 μM DBT) was 114 ± 21 pg/mL and the “Interleukin 1 beta secreted” value ([1]; donor KB169, 48 h, 0.05 μM DBT) was 341 ± 10 pg/mL. The “Interleukin 1 beta secreted” value ([1]; donor KB169, 48 h, 0.1 μM DBT) was 367 ± 53 pg/mL, the “Interleukin 1 beta secreted” value ([1]; donor KB169, 48 h, 0.25 μM DBT) was 262 ± 14 pg/mL and the “Interleukin 1 beta secreted” value ([1]; donor KB169, 6 day, 0.05 μM DBT) was 453 ± 91 pg/mL. For the same compound, the “Interleukin 1 beta secreted” value ([1]; donor KB169, 6 day, 0.1 μM DBT) was 602 ± 257 pg/mL, the “Interleukin 1 beta secreted” value ([1]; donor KB169, 6 day, 0.25 μM DBT) was 511 ± 227 pg/mL and the “Interleukin 1 beta secreted” value ([1]; donor KB169, 6 day, 0.5 μM DBT) was 157 ± 61 pg/mL. For the same compound, the “Secretion of IL-1β” value (Granulocytes; 4 donors, 24 h, any of the conditions tested, limit of detection) was no more than 3 pg/mL, the “average of the maximum fold increase in IL-β secretion” value (Granulocytes; 24 h, across donors) was 3.7 fold and the “change in IL-1β secretion” value (Granulocytes; 48 h, 0.25–5 μM DBT, cells from 3 of the 4 donors) was “increases”.
